PMC8370243 (Antimicrobial Agents and Chemotherapy, 2021)
Where two headings read alike, the source gives them in different places.

Tests used:
[1] = tested on: SARS-CoV-2; assay type: cell-based; conditions: Vero E6 cells, 46 to 50 h
[2] = tested on: Vero E6 cells; assay: Concentration-response cell viability assay, Vero E6 cells; assay type: cell-based, African green monkey; conditions: noninfected
[3] = clinical phase 1 trials; cited from earlier work
[4] = Concentration-response cell viability assay, Vero E6 cells; assay type: cell-based, African green monkey; conditions: African green monkey, noninfected, CC50, Vero E6 cells
[5] = tested on: SARS-CoV-2; assay type: cell-based; conditions: Vero E6
[6] = Concentration-response cell viability assay, A549-hACE2 cells; assay type: cell-based, human; conditions: human, noninfected
[7] = tested on: SARS-CoV-2; assay type: cell-based
[8] = Concentration-response cell viability assay, Huh7.5 cells; assay type: cell-based, human; conditions: human, noninfected
How it was run: (§1)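 Huh7.5 hepatoma cells in DMEM/10% heat-inactivated FBS with penicillin/streptomycin, plated at 9,000 cells/well. The following day, noninfected cultures received test compound dilution series (DMSO-dissolved) or DMSO alone. Incubation was 70–74 h, then CellTiter 96 Aqueous One reagent for 1–3 h at 37°C, 5% CO₂, and absorbance at 492 nm. Each concentration had 2–4 replicate wells, normalised to the mean of 12 untreated control wells on each plate.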

[9] = tested on: SARS-CoV-2; assay type: cell-based; remark: listed apart in the source
[10] = tested on: SARS-CoV-2; assay type: cell-based; conditions: A549-hACE2
[11] = tested on: SARS-CoV-2; assay: Short-term assay for interactions of PIs and remdesivir, Vero E6 cells; assay type: cell-based; conditions: for residual infectivity: Vero E6, treatment condition 3; for interaction with remdesivir (method of Chou and Talalay, CompuSyn): Vero E6 and A549-hACE2 data sets
[12] = tested on: A549-hACE2 cells; assay: Concentration-response cell viability assay, A549-hACE2 cells; assay type: cell-based, human; conditions: noninfected
[13] = tested on: Huh7.5 cells; assay: Concentration-response cell viability assay, Huh7.5 cells; assay type: cell-based, human; conditions: noninfected
How it was run: as §1

[14] = tested on: SARS-CoV-2; conditions: cited from earlier work
[15] = rats; single oral administration; cited from earlier work
[16] = Severe acute respiratory syndrome coronavirus 2, Huh7.5
[17] = Severe acute respiratory syndrome coronavirus 2
[18] = A549-hACE2 cells, […], 46 to 50 h

Which EC50 [1] does the source give for CCCCCOc1ccc(NC(=S)NC(=O)c2cccnc2)cc1C(F)(F)F [ACH-806] here?
The EC50 was 46 µM.

And the CC50 [2]?
Its CC50 is over 429 µM.

What about the “adverse finding that halted development” value [3] of the same compound?
The value was “reversible nephrotoxicity”.

With C=C[C@@H]1C[C@]1(NC(=O)[C@@H]1C[C@@H](Oc2ncc(OC)c3ccc(Cl)cc23)CN1C(=O)[C@@H](NC(=O)OC(C)(C)C)C(C)(C)C)C(=O)NS(=O)(=O)C1CC1 [Asunaprevir, asunaprevir] as the compound, how does the CC50 [4] read?
Its CC50 is 263 µM.

With CC(C)(C)NC(=O)N[C@H](C(=O)N1C[C@H]2[C@@H]([C@H]1C(=O)NC(CC1CCC1)C(=O)C(N)=O)C2(C)C)C(C)(C)C (stereo partly shown) [Boceprevir, boceprevir] as the compound, how does the EC50 [1] read?
Its EC50 is 44 µM.

And the CC50 [4]?
The CC50 was over 1210 µM.

What about the “viral RNA titers in supernatant” value ([5]; 3-fold EC50 boceprevir) of the same compound?
Its value is “decreased to values around the lower limit of quantification”.

What about the “viral suppression (immunostaining)” value ([5]; 3-fold EC50 boceprevir, […], follow-up 9 days) of the same compound?
The value was “sustained viral suppression”.

What about the “viral RNA titers in supernatant” value ([5]; 5-fold EC50 boceprevir) of the same compound?
Its value is “decreased to values around the lower limit of quantification”.

What about the “viral suppression (immunostaining)” value ([5]; 5-fold EC50 boceprevir, […], follow-up 17 days) of the same compound?
The value was “sustained viral suppression”.

What about the CC50 [6] of the same compound?
Its CC50 is over 1210 µM.

And the EC50 [7, 16]?
Its EC50 is 42 µM.

And the CC50 [8]?
The CC50 was 701 µM.

What about the EC50 [9, 17] of the same compound?
Its EC50 is 20 µM.

And the “effect on viral spread (viral RNA titers)” value (shortened to “effect on viral spread”) ([10]; 1- to 5-fold EC50 boceprevir)?
Its value is “minor impact”.

And the “effect on viral spread” value ([10]; 1-fold EC50 PI singly)?
Its value is “no to little effect”.

And the “effect on viral spread” value ([10]; 8-fold EC50 boceprevir, observation period 13 days)?
Its value is “viral suppression”.

And the residual infectivity ([11]; 17.4 μM boceprevir singly)?
The residual infectivity was 79%.

And the “interaction with remdesivir (method of Chou and Talalay, CompuSyn)” value (from here on “interaction with remdesivir”) [11]?
Its value is “primarily antagonistic”.

With CC(C)(C)OC(=O)N[C@H]1CCCCC/C=C\[C@@H]2C[C@@]2(C(=O)NS(=O)(=O)C2CC2)NC(=O)[C@@H]2C[C@@H](OC(=O)N3Cc4cccc(F)c4C3)CN2C1=O [Danoprevir, danoprevir] as the compound, how does the CC50 [2] read?
The CC50 was over 243 µM.

Which CC50 [4] does the source give for COc1ccc2c(O[C@@H]3C[C@H]4C(=O)N[C@]5(C(=O)NS(=O)(=O)C6CC6)C[C@H]5/C=C\CCCCC[C@H](CC(=O)N5CCCC(F)(F)C5)C(=O)N4C3)cc(-c3nc(C(C)C)cs3)nc2c1C [Deldeprevir, deldeprevir] here?
Its CC50 is 56 µM.

With CC(C)(C)[C@@H]1NC(=O)O[C@@H]2CCC[C@H]2OC/C=C/C(F)(F)c2nc3ccccc3nc2O[C@@H]2C[C@@H](C(=O)N[C@]3(C(=O)NS(=O)(=O)C4(C)CC4)C[C@H]3C(F)F)N(C2)C1=O [Glecaprevir, glecaprevir] as the compound, how does the CC50 [2] read?
Its CC50 is over 268 µM.

And the CC50 [6]?
Its CC50 is over 268 µM.

What about the EC50 [9, 17] of the same compound?
The EC50 was over 94 µM.

For C=C[C@@H]1C[C@]1(NC(=O)[C@@H]1C[C@@H]2CN1C(=O)[C@H](C(C)(C)C)NC(=O)O[C@@H]1C[C@H]1CCCCCc1nc3ccc(OC)cc3nc1O2)C(=O)NS(=O)(=O)C1CC1.O [Grazoprevir, grazoprevir], which EC50 [1] is on record?
The EC50 was 42 µM.

And the CC50 [2]?
The CC50 was 239 µM.

And the infected culture cells ([5]; 1-fold EC50 PI, […])?
The infected culture cells was 90%.

What about the CC50 [12] of the same compound?
Its CC50 is 125 µM.

What about the EC50 ([7]; Huh7.5 cells, […], 70 to 74 h) of the same compound?
Its EC50 is 20 µM.

And the CC50 [13]?
The CC50 was 133 µM.

What about the EC50 [9, 18] of the same compound?
The EC50 was 26 µM.

And the “effect on viral spread” value ([10]; 1-fold EC50 PI singly)?
Its value is “no to little effect”.

And the “interaction with remdesivir” value [11]?
Its value is “primarily synergistic”.

What does the source list for CCCC[C@H](NC(=O)[C@@H]1[C@@H]2[C@H](CN1C(=O)[C@@H](NC(=O)NC1(CS(=O)(=O)C(C)(C)C)CCCCC1)C(C)(C)C)C2(C)C)C(=O)C(=O)NC1CC1 [Narlaprevir, narlaprevir]?
EC50 [1]: 37 µM; CC50 [4]: 269 µM; interaction with remdesivir (method of Chou and Talalay, CompuSyn) [11]: primarily antagonistic

With Cc1cnc(C(=O)N[C@H]2CCCCC/C=C\[C@@H]3C[C@@]3(C(=O)NS(=O)(=O)C3CC3)NC(=O)[C@@H]3C[C@@H](Oc4nc5ccccc5c5ccccc45)CN3C2=O)cn1 [Paritaprevir, paritaprevir] as the compound, how does the CC50 [2] read?
Its CC50 is 123 µM.

What about the “interaction with remdesivir” value [11] of the same compound?
Its value is “primarily synergistic”.

For CCC(CC)COC(=O)[C@H](C)N[P@](=O)(OC[C@H]1O[C@@](C#N)(c2ccc3c(N)ncnn23)[C@H](O)[C@@H]1O)Oc1ccccc1 [Remdesivir, remdesivir], which EC50 [9, 17] is on record?
The EC50 was 0.1 µM.

What about the residual infectivity ([11]; 0.6 μM remdesivir singly) of the same compound?
The residual infectivity was 83%.

What about the residual infectivity ([11]; 1.7 μM remdesivir singly) of the same compound?
The residual infectivity was 47%.

Which CC50 [4] does the source give for COc1ccc2c(O[C@@H]3C[C@H]4C(=O)N[C@]5(C(=O)NS(=O)(=O)C6CC6)C[C@H]5/C=C\CCCCN(C)C(=O)[C@@H]4C3)cc(-c3nc(C(C)C)cs3)nc2c1C [Simeprevir, simeprevir] here?
The CC50 was 59 µM.

And the EC50 ([14]; human lung cells)?
The EC50 was 1 µM.

And the CC50 [6]?
Its CC50 is 56 µM.

And the EC50 [7, 16]?
Its EC50 is 14 µM.

And the “concentration in the intestine relative to plasma” value [15]?
The value was “up to 128 fold”.

What about the “concentrations in other tissues relative to plasma” value [15] of the same compound?
Its value is “roughly equal to plasma concentrations”.

And the CC50 [8]?
The CC50 was 33 µM.

And the EC50 [9, 17]?
The EC50 was 9 µM.

And the “effect on viral spread” value ([10]; 1-fold EC50 PI singly)?
Its value is “no to little effect”.

And the residual infectivity ([11]; 11.1 μM simeprevir singly)?
Its residual infectivity is 100%.

Which CC50 [4] does the source give for CCC[C@H](NC(=O)[C@@H]1[C@H]2CCC[C@H]2CN1C(=O)[C@@H](NC(=O)[C@@H](NC(=O)c1cnccn1)C1CCCCC1)C(C)(C)C)C(=O)C(=O)NC1CC1 [Telaprevir, telaprevir] here?
Its CC50 is over 432 µM.

For CC[C@@H]1C[C@]1(NC(=O)[C@@H]1C[C@@H]2CN1C(=O)[C@H](C(C)(C)C)NC(=O)OCC(C)(C)CCCCc1cccc3c1CN(C3)C(=O)O2)C(=O)NS(=O)(=O)C1CC1 [Vaniprevir, vaniprevir], which CC50 [2] is on record?
The CC50 was 171 µM.

Which EC50 [1] does the source give for voxilaprevir here?
Its EC50 is over 27 µM.

And the CC50 [2]?
The CC50 was 72 µM.

What about the EC50 ([14]; A549-hACE2 cell line) of the same compound?
The EC50 was over 10 µM.

And the CC50 [12]?
The CC50 was 81 µM.

What about the EC50 [9, 18] of the same compound?
The EC50 was 10 µM.
